Shown are actives, neighbours in structure and some others; about 2.2% of the full set was active somewhere.
PfGluPho inh – PfG6PD (Plasmodium falciparum) enzyme inhibition; AID 504690; PfGluPho enzyme, NADPH resazurin-diaphorase fluorescence; inhibition, % at 20 µM; hit rate 0.78% among 350,000;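 active means inhibition reaching at least a set limit at 20 µM in the primary screen, cut at about 59% in these data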;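 further: 0% = DMSO wells with substrate and 100% = DMSO wells lacking glucose-6-phosphate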
ABHD5-PLIN5 inh – ABHD5-PLIN5 protein interaction inhibition | Split G. princeps luciferase complementation, luminescence, 4 h | inhibition, % at 4 µM | Q00G26+Q8WTS1 | hit rate 0.78% among 360,000;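 active means inhibition above the mean inhibition across every tested compound plus 3 SD, cut at about 22% in these data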;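 further: 0% = DMSO only wells and the 100% control is not disclosed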
HKDC1 inhibitor – inhibitors of human hexokinase HKDC1 | Q2TB90 | inhibition, % at 20 µM | recombinant HKDC1, G6PDH/diaphorase resazurin coupled fluorescence | hit rate 0.16% among 340,000;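 active means inhibition above about 35% when tested at 20 µM, limit read from the data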;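 further: plate controls were DMSO wells with enzyme for no effect and DMSO wells lacking enzyme for full effect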
Target sequence (Q2TB90 whole entry, looked up): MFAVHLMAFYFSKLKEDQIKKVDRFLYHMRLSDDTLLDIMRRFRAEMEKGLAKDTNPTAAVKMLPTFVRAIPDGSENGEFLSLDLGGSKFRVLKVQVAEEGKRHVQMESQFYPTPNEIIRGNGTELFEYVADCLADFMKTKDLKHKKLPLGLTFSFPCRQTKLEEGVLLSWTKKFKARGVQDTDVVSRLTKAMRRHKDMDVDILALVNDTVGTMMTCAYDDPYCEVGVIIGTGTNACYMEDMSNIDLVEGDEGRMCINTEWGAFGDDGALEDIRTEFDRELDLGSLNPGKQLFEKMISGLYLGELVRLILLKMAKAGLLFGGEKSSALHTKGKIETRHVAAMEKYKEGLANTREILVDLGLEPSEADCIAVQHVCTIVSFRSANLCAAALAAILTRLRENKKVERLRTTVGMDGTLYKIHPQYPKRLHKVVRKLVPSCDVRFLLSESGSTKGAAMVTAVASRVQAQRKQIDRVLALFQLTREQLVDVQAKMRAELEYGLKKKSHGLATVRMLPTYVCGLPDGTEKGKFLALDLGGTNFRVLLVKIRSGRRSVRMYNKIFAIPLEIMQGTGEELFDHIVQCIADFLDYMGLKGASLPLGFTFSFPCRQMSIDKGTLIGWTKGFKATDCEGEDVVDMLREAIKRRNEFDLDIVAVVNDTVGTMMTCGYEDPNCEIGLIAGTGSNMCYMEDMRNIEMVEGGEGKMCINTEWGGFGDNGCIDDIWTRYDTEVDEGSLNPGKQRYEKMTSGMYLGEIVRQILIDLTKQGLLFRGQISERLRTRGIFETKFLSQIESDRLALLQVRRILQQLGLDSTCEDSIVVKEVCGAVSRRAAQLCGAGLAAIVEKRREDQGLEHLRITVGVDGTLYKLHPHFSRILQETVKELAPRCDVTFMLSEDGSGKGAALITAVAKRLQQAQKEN
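Test system: HK5 enzyme. Quantity: 5 µg/mL HK5 final. Reagent: glucose and ATP substrates. Schedule: 90 min reaction incubation at room temperature, dark. Technique: resazurin-to-resorufin fluorescence via G6PDH and diaphorase coupling, 525/613 nm. Control set: DMSO wells with and without enzyme mix.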
Granule exo inh – blocks lytic granule exocytosis | TALL-104 LAMP-1 surface exposure, flow cytometry; cells stimulated with thapsigargin and PMA | inhibition, % at 10 µM | hit rate 0.66% among 360,000 | AID 651702;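 active means inhibition above about 55%, limit read from the data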
PfGluPho conf – PfG6PD inhibition, single-dose confirmed. shares compounds with PfGluPho inh. recombinant PfGluPho, NADPH-diaphorase-resazurin fluorescence. inhibition, % at 20 µM. hit rate 34% among 2,400;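 active means inhibition of at least 50% at 20 µM in any single replicate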;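 further: 0% = DMSO with substrate and 100% = DMSO lacking glucose-6-phosphate substrate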
Diaph ctr 10uM – counter-screen for P. falciparum G6PD inhibitors: diaphorase inhibitors, oxidizers; shares compounds with PfGluPho inh; diaphorase-coupled resazurin reduction, fluorescence, NADPH 10 uM; inhibition, % at 20 µM; hit rate 39% among 820; AID 504862;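 active means average inhibition reaching 50% or more with the compound at 20 µM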;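 further: resorufin red fluorescence formed as diaphorase reduces resazurin using NADPH; 0% = DMSO with enzyme and 100% = DMSO without enzyme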
Diaphorase 30uM – inhibits diaphorase or oxidizes, flagging false PfG6PD hits; shares compounds with PfGluPho inh; Diaphorase/resazurin coupled assay, resorufin fluorescence, 30 uM NADPH; inhibition, % at 20 µM; hit rate 29% among 820;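 active means inhibition averaging 50% or more, tested at 20 µM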;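 further: 0% = DMSO with enzyme and 100% = DMSO wells lacking diaphorase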
* hit, by the source's call; x = not tested or not shown.

SMILES	PfGluPho inh	ABHD5-PLIN5 inh	HKDC1 inhibitor	Granule exo inh	PfGluPho conf	others
CSCCC(NC(=O)COc1ccccc1)C(=O)NCCOc1ccccc1 (configuration not stated)	7	-10	-5	5	x
Nc1nc(SCc2ccccc2)sc1C(=O)N1CCCCC1	5	6	x	6	x
O=[N+]([O-])c1ccc(Nc2cccc(F)c2)nc1	-1	7	-5	-3	x
Cc1ccc(C)c(NC(=S)Nc2cccc3cnccc23)c1	101*	-39	20	5	-2
O=C(CSc1cccc2cccnc12)N/N=C/c1ccc(F)cc1	85*	2	9	-4	65*	Diaph ctr 10uM=61*;Diaphorase 30uM=54*
Nc1nc(-c2ccccn2)nc(N)c1Cc1ccc(Cl)cc1Cl	10	0	0	3	x
CN(C)S(=O)(=O)c1cccc(-c2cn3cc(Cl)ccc3n2)c1	28	1	1	-5	x
Cc1c(Cl)cccc1N=Cc1ccc([N+](=O)[O-])s1	77*	1	3	10	-5
CCOc1cccc(-c2c(C(=O)N/N=C/c3cccs3)nnn2-c2nonc2N)c1	42	7	2	13	x
N#CC1(NC(=O)COC(=O)c2ccccc2SCC(=O)N2CCCC2)CCCCC1	2	-5	-8	-2	x
c1ccc(SC23CCCCN(CCC2)[C@]32CO2)cc1 (some centres not stated)	x	-3	x	-1	x
CC1=CC(C)(C)NC(=S)N1c1cc(C)cc(C)c1	63*	0	4	-3	23
C[C@@H]1CN([C@@H](C)CO)C(=O)c2cc(C#CC3CCCCC3)cnc2O[C@@H]1CN(C)S(=O)(=O)c1ccc(F)cc1	66*	5	x	-5	10
O=C1CC(N2CCN(c3ccc(O)cc3)CC2)C(=O)N1c1ccc2c(c1)OCO2 (configuration not stated)	60*	5	-4	-6	29
O=C(CSc1ncccn1)Nc1ccc2[nH]c(=O)[nH]c2c1	25	3	1	-4	x
COc1ccc2ccccc2c1-c1sc(Nc2ccccc2)n[n+]1-c1ccc(F)cc1	99*	5	-1	-4	79*	Diaph ctr 10uM=75*;Diaphorase 30uM=59*
COc1ccc(CCN2C(=O)CSC2=Nc2ccc(C(C)C)cc2)cc1OC	47	4	4	1	-8
COCCN1C[C@@H](CO)O[C@@H](n2cnc3c(NCc4ccncc4)ncnc32)C1	x	-1	x	2	x
Cn1c(=O)c2c([nH]c(=S)n2CCCc2ccccc2)n(C)c1=O	68*	-10	-6	4	53*	Diaph ctr 10uM=-34;Diaphorase 30uM=-26
Cc1ccc(CSc2nnc(-c3ccc4c(c3)OCO4)o2)cc1	2	0	8	-1	x
COc1cc(OC)c(OC)cc1/C=C/c1ccnc2ccccc12	87*	11	4	-1	14
O=[N+]([O-])c1ccc(COc2ccc(Br)cc2CN2CCOCC2)cc1	65*	-6	-5	0	24
COc1ccc(-c2nc3ccccc3[nH]2)cc1	61*	5	-10	-1	15
Nc1nc2ccccc2n1/N=C/c1ccc(-c2ccccc2)o1	80*	4	4	-1	13
COC(=O)c1[nH]c2ccc(C)cc2c1NS(=O)(=O)c1ccc(F)cc1	68*	7	8	2	24
SMILES	PfGluPho inh	ABHD5-PLIN5 inh	HKDC1 inhibitor	Granule exo inh	PfGluPho conf	others
COc1ccc(C2c3c(-c4ccccc4O)n[nH]c3C(=O)N2CCc2ccc(OC)c(OC)c2)cc1 (configuration not stated)	10	2	-4	1	x
CC1CCc2nc3sc4c(c3c(N)c2C1)CCCC4 (configuration not stated)	91*	-4	-1	0	41
O=C(c1ccccc1)c1c[nH]c(C(=O)NNc2ccccc2)c1	69*	-5	-4	-6	14
COc1ccc(C2(CNC(=O)c3ccc(OC)c([N+](=O)[O-])c3)CCCCC2)cc1OC	85*	6	-3	6	53*	Diaph ctr 10uM=54*;Diaphorase 30uM=43
Cc1ccc(CNC(=O)N2CCN(S(=O)(=O)c3ccccc3)CC2)cc1	4	-9	0	5	x
C=CCNC(=O)c1sc(=S)n(-c2ccc(C(=O)OCC)cc2)c1N	68*	7	-11	2	34
CC(=NNC(=S)N(Cc1ccccn1)Cc1ccccn1)c1cnccn1	20	-23	-38	6	x
O=C(N/N=C/c1ccccc1)c1ccc(CN2C(=O)c3cccc4cccc2c34)cc1	-3	-5	-7	2	x
CSCCOC(=O)C1=C(C)Nc2ccc(C)cc2S1	60*	-17	-2	-3	-6
COc1ccc(-c2cn3c4c(sc3n2)CCCC4)cc1	93*	-4	4	2	45
COCc1cc(CNC(=O)C2CCC(=O)N(Cc3ccccc3F)C2)[nH]n1 (configuration not stated)	5	-8	-3	44	x
CCn1c(O)c(C=Nc2ccccc2)sc1=S	68*	x	-1	x	15
C=C(CCO)C1=CCN(S(=O)C(C)(C)C)[C@@H]1CCO (some centres not stated)	2	0	-4	-3	x
Cc1ccc(S(=O)(=O)SC/C=C/CSS(=O)(=O)c2ccc(C)cc2)cc1	116*	2	-2	78*	66*	Diaph ctr 10uM=-21;Diaphorase 30uM=-5
S=c1[nH]c(-c2ccccc2)cn1/N=C/c1cccs1	63*	-7	-2	0	27
O=S(=O)(c1cccc(F)c1)N1CCN(Cc2cc3c(cc2Br)OCCO3)CC1	6	-5	-2	6	x
COc1ccc(N)c2c1C(=O)c1ccccc1C2=O	-3	6	-2	2	x
Cc1nnc(N/N=C\c2ccc(-c3cccc(C(=O)O)c3)o2)n1N	71*	-23	3	1	52*	Diaph ctr 10uM=25;Diaphorase 30uM=18
O=C1Nc2cc(C(=O)NCCN3CCCCCC3)ccc2S/C1=C/c1ccccc1F	99*	6	x	26	45
Cc1ccc(S(=O)(=O)SCCCSS(=O)(=O)c2ccc(C)cc2)cc1	123*	13	-3	4	81*	Diaph ctr 10uM=-34;Diaphorase 30uM=-27
Oc1c(Cl)cc(Cl)cc1C=Nc1cc(C(F)(F)F)ccc1N1CCc2ccccc2C1	72*	-8	9	14	-8
Cc1ccc(N2C(=O)CCC(C(=O)O)C2c2cccs2)cc1 (configuration not stated)	4	-7	-9	-11	x
CCOC(=O)CC1OC(=O)c2cc3c(cc21)C(=O)OC3CC(=O)OCC (configuration not stated)	4	-8	-8	2	x
CC(=O)C(Sc1nn(C)c(=S)s1)C(=O)Nc1ccccc1 (configuration not stated)	61*	-16	5	-4	-32
CCOC(=O)c1ccc(N=c2ssnc2Cl)cc1	88*	-16	-8	26	30
c1ccn2cc(-c3ccc4c(c3)OCCO4)nc2c1	27	-2	5	-6	x
COc1ccc(OC)c(Nc2cc(C)nc3ccccc23)c1	-2	3	-8	-1	x
